Active and inactive are the calls of the source. No cut-off for these calls is given here.
Legend:
Rattus norvegicus [1] = test: Antiinflammatory activity in Sprague-Dawley/Wistar rat assessed as decrease in carrageenan-induced hyperalgesia at 20 mg/kg, po administered 4 hrs after carrageenan-challenge measured after 120 mins (reference value: 31.4 +/- 3.7 g); type: functional
Aorta [2] = test: Vasorelaxant activity in Wistar rat endothelium-removed thoracic aortic rings assessed as reduction of KCl-induced vasoconstriction at 0.001 uM to 10 uM treated after KCl-challenge in presence of guanylate cyclase inhibitor 1H-[1,2,4]-oxadiazolo[4,3-a]quinoxalin-1-one; type: functional, tissue-based
Procedure, shortened: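 Endothelium-denuded aortic rings from male Wistar rats (250-350 g) were preincubated with ODQ 1 µM. Rings were contracted with KCl 30 mM, then given 3-fold increasing concentrations from 1 nM to 10 µM. Emax is the % relaxation of KCl tone. pIC50 was calculated when efficacy reached 50%, from 6-10 experiments.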

Aorta [3] = test: Vasorelaxant activity in Wistar rat endothelium-removed thoracic aortic rings assessed as reduction of KCl-induced vasoconstriction treated after KCl-challenge; type: functional, tissue-based
Procedure, shortened: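 Thoracic aortic rings from male Wistar rats (250-350 g), endothelium removed by rubbing; removal confirmed as <10% relaxation to ACh 10 µM in KCl 30 mM-contracted rings. Rings contracted with KCl 30 mM; at plateau, 3-fold increasing compound concentrations (1 nM-10 µM) added. Isometric tension recorded. Emax given as % of KCl tone; pIC50 as -log molar concentration halving that tone. 6-10 experiments; also run with ODQ 1 µM.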

J774 = test: Selectivity index, ratio of IC50 for COX1 in mouse J774 cells […]; type: cell-based
[4] = biological target: Prostaglandin G/H synthase 1 (Homo sapiens, UniProt P23219); test: Inhibition of COX1 in human whole blood assessed as reduction in TXB2 generation
Procedure, shortened: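 Clotting assay in whole blood from three healthy volunteers with no NSAID for 2 weeks. Compounds in DMSO were added at 0.1-300 µM final. Blood clotted in glass tubes at 37 °C for 1 h. Serum TXB2 was measured by RIA as a reflection of platelet COX-1 activity driven by endogenous thrombin.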

[5] = biological target: T1, Prostaglandin G/H synthase 2 (Homo sapiens) (UniProt P35354); test: (§1) Inhibition of COX2 in human whole blood assessed as reduction in LPS-induced PGE2 generation pre-treated prior to LPS-challenge
T1 sequence (whole entry): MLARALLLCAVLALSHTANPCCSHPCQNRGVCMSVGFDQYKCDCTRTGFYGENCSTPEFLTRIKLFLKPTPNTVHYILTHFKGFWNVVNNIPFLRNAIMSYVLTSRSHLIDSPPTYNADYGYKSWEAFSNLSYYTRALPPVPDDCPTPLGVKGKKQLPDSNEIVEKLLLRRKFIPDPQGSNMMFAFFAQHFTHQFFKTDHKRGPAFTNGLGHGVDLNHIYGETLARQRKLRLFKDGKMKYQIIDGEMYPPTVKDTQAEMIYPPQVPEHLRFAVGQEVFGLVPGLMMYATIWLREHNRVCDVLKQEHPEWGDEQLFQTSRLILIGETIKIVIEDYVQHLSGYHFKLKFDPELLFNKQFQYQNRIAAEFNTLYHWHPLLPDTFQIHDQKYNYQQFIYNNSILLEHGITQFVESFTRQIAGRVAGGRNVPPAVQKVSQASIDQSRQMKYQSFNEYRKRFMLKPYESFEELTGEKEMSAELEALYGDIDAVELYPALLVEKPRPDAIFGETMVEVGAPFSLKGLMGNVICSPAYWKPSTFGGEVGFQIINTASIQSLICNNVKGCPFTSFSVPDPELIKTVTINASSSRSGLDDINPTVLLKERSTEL
Procedure, shortened: (§2)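 Heparinized whole blood came from three healthy volunteers pretreated with aspirin 300 mg 48 h before sampling to suppress platelet COX-1. Compounds in DMSO were added at 0.1-300 µM final. Blood was incubated with LPS 10 µg/mL for 24 h at 37 °C. Plasma PGE2 was measured by RIA.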

[6] = biological target: T2, Prostaglandin G/H synthase 2 (Homo sapiens, UniProt P35354); test: as §1; procedure, shortened: as §2
T2 sequence (P35354 whole entry): T1 sequence (whole entry)

Rattus norvegicus [7] = test: Antiinflammatory activity in Sprague-Dawley/Wistar osteoarthritis model rat assessed as decrease in monoiodoacetate-induced hyperalgesia at 20 mg/kg, po bid for 14 days administered from day of monoiodoacetate-challenge followed by additional compound treatment after 30 mins […] by paw pressure test (reference value: 30.4 +/- 3.1 g); type: functional
Rattus norvegicus [8] = test: Antiinflammatory activity in Sprague-Dawley/Wistar osteoarthritis model rat assessed as decrease in monoiodoacetate-induced hyperalgesia at 20 mg/kg, po bid for 14 days administered from day of monoiodoacetate-challenge […] post by paw pressure test (reference value: 32.6 +/- 2.9 g); type: functional
Rattus norvegicus [9] = test: Antiinflammatory activity in Sprague-Dawley/Wistar rat assessed as decrease in carrageenan-induced paw edema at 10 mg/kg, po administered 3 hrs 30 mins after carrageenan-challenge measured after 60 mins (reference value: 2.48 +/- 0.06 mL); type: functional
Rattus norvegicus [10] = test: Antiinflammatory activity in Sprague-Dawley/Wistar rat assessed as decrease in carrageenan-induced paw edema at 20 mg/kg, po administered 3 hrs 30 mins after carrageenan-challenge measured after 60 mins (reference value: 2.48 +/- 0.06 mL); type: functional
Rattus norvegicus [11] = test: Antiinflammatory activity in Sprague-Dawley/Wistar rat assessed as decrease in carrageenan-induced hyperalgesia at 10 mg/kg, po administered 4 hrs after carrageenan-challenge measured after 60 mins (reference value: 33.9 +/- 3.7 g); type: functional
Rattus norvegicus [12] = test: Antiinflammatory activity in Sprague-Dawley/Wistar rat assessed as decrease in carrageenan-induced hyperalgesia at 10 mg/kg, po administered 4 hrs after carrageenan-challenge measured after 30 mins (reference value: 34.8 +/- 3.0 g); type: functional

Prostaglandin G/H synthase 1, sequence (P23219 whole entry): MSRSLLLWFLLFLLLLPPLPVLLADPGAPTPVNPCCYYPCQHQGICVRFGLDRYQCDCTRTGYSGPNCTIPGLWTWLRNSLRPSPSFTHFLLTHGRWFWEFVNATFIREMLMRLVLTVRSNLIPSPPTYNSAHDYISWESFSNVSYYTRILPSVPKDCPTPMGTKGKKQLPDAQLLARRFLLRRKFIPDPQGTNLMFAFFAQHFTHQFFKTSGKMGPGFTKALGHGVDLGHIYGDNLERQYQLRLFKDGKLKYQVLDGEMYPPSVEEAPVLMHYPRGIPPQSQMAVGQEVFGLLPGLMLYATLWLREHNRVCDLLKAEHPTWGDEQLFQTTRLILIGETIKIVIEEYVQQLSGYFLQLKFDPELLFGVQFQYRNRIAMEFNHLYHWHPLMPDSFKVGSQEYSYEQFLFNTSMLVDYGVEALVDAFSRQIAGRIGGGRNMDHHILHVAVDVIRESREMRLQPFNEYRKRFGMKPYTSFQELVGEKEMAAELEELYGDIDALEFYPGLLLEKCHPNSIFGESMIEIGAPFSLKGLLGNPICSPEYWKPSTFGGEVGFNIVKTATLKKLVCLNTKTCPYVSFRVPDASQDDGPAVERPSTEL

Which Activity (Rattus norvegicus [1]) does the source give for `Cc1c(CCOCCO[N+](=O)[O-])cc(-c2ccc(S(C)(=O)=O)cc2)n1-c1ccc(F)cc1` here?
Its Activity is 43.8 g.

And the Activity (Aorta [2])?
Its Activity is “inactive”.

And the IC50 (Aorta [3])?
The IC50 was ≥ 10 µM.

What about the pIC50 (Aorta [3]) of the same compound?
The pIC50 was “Dose-dependent effect”.

And the Ratio IC50 (J774)?
The Ratio IC50 was > 714.

And the IC50 [4]?
The IC50 was 31.2 µM.

What about the IC80 [4] of the same compound?
The IC80 was 63.3 µM.

And the inhibition [4]?
Its inhibition is “Dose-dependent effect”.

And the IC80 [5]?
Its IC80 is 2.26 µM.

And the inhibition [5]?
Its inhibition is “Dose-dependent effect”.

What about the IC50 [6] of the same compound?
Its IC50 is 0.64 µM.

And the Activity (Rattus norvegicus [7])?
The Activity was 45.1 g.

And the Activity (Rattus norvegicus [8])?
Its Activity is 43.5 g.

What about the Activity (Rattus norvegicus [9]) of the same compound?
Its Activity is 1.87 mL.

What about the Activity (Rattus norvegicus [10]) of the same compound?
The Activity was 1.92 mL.

What about the Activity (Rattus norvegicus [11]) of the same compound?
Its Activity is 52.6 g.

And the Activity (Rattus norvegicus [12])?
The Activity was 55.1 g.
